Experimental data published in article PMC6122986 (The Journal of Cell Biology, 2018).

B1: Drosophila GST-EB1 (natural protein)
chain: MAVNVYSTNVTSENLSRHDMLAWVNDCLQSQFSKIEELCTGAAYCQFMDMLFPNSVPVKRVKFRTNLEHEYIQNFKILQAGFKKMSVDKIIPIDKLVKGRFQDNFEFLQWFKKFFDANYDGRDYDASAVREGAPMGFGSGAVKSLPGTAASGVSSSYRRGPSATTRPAMTSAVKPISKVLPRTNNAAPASRINACANSTGTVKKNDVSNSVNNQQIEEMSNQVMDMRINLEGLEKERDFYFSKLRDIEILCQEADDAEAHPIIQKILDILYATEDGFAPPDDAPPEDEEY
B2: NOD485: NOD truncation (1–485) that encompasses the motor domain and the noncanonical neck extension region (protein, UniProt P18105 1-485, looked up, fragment)
chain: MEGAKLSAVRIAVREAPYRQFLGRREPSVVQFPPWSDGKSLIVDQNEFHFDHAFPATISQDEMYQALILPLVDKLLEGFQCTALAYGQTGTGKSYSMGMTPPGEILPEHLGILPRALGDIFERVTARQENNKDAIQVYASFIEIYNEKPFDLLGSTPHMPMVAARCQRCTCLPLHSQADLHHILELGTRNRRVRPTNMNSNSSRSHAIVTIHVKSKTHHSRMNIVDLAGSEGVRRTGHEGVARQEGVNINLGLLSINKVVMSMAAGHTVIPYRDSVLTTVLQASLTAQSYLTFLACISPHQCDLSETLSTLRFGTSAKKLRLNPMQVARQKQSLAARTTHVFRQALCTSTAIKSNAANHNSIVVPKSKYSTTKPLSAVLHRTRSELGMTPKAKKRARELLELEETTLELSSIHIQDSSLSLLGFHSDSDKDRHLMPPPTGQEPRQASSQNSTLMGIVEETEPKESSKVQQSMVAPTVPTTVRCQL

Experiments:
[1] = target: FITC-labeled NOD "PT" motif-1 peptide (Drosophila melanogaster); test: MST
[2] = system: MTs in Drosophila S2 cells; test: Plus end-directed motility on MTs in cells; type: cell-based; settings: TIRF microscopy, interphase S2 cells
In short: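 Live TIRF imaged mCherry-tagged constructs on cortical MTs of interphase S2 cells. Cells were plated on concanavalin A-coated glass after 16–18 h CuSO4 induction at 500 µM (high) or 25 µM (low). Frames were taken every 1 s (single colour) or 2 s (dual colour, with GFP-α-tubulin). Velocities came from manually tracking motile puncta, with kymographs for direction.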

[3] = system: MTs in Drosophila S2 cells; test: MT association / localization in Drosophila S2 cells by live cell imaging; type: cell-based; settings: fixation with paraformaldehyde and permeabilization with detergent
In short: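 Drosophila S2 cells were grown in Schneider's medium with 10% heat-inactivated FBS at 25°C. Lines stably expressing C-terminally mCherry-tagged NOD truncations from a copper-inducible pMT vector were selected with blasticidin and/or hygromycin. Expression was induced with 500 µM or 25 µM CuSO4 for 16–18 h. Cells were imaged live on concanavalin A-coated glass and MT association scored as weak or strong. Retention was also checked after paraformaldehyde fixation and detergent permeabilization.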

Row | Molecule | Kd [1] [nM] | motility on MTs in cells (in words) [2] | MT localization upon fixation (in words) [3]
1 | B1 | 725 | – | –
2 | B2 | – | motility was not obvious | significantly reduced upon fixation
